Data on 19 compounds can be found in ChEMBL document CHEMBL1641481, “Synthesis and biological evaluation of novel dihydro-aryl/alkylsulfanyl-cyclohexylmethyl-oxopyrimidines (S-DACOs) as high active anti-HIV agents” (Bioorg Med Chem Lett, 2011).

Tested on in one data set: not listed separately
Description: Selectivity index, ratio of CC50 for human […] cells to EC50 for HIV1 3B infected in human C8166 cells. The note with it: read-out: Ratio CC50/IC50. Format: toxicity, cell-based. The gist of the method:
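SI was calculated as CC50/EC50. CC50 came from the 72 h MTT assay on uninfected C8166 cells. EC50 came from the 3-day syncytium-count assay in C8166 cells infected with HIV-1 IIIB at MOI 0.02. Both values are means of three experiments.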
As for `CCc1c(CC2CCCCC2)nc(SCc2ccccc2)[nH]c1=O`, the selectivity ratio amounted to 776. Take `CCc1c(Cc2ccccc2)nc(SCC(=O)c2ccccc2)[nH]c1=O`: the selectivity ratio was above 6850.

Turning to `COc1ccc(C(=O)CSc2nc(CC3CCCCC3)c(C)c(=O)[nH]2)cc1`, the selectivity ratio amounted to 396. With `Cc1ccnc2c1NC(=O)c1cccnc1N2C1CC1` [NEVIRAPINE], the selectivity ratio was above 15200.

As for `CC(C)c1c(Cc2ccccc2)nc(SCC(=O)c2ccccc2)[nH]c1=O`, the selectivity ratio is above 37700.

For `COc1ccc(C(=O)CSc2nc(CC3CCCCC3)c(C(C)C)c(=O)[nH]2)cc1`, the selectivity ratio was found to be 1.39e+06.

As for `CC(C)c1c(CC2CCCCC2)nc(SCC(=O)c2ccccc2)[nH]c1=O`, the selectivity ratio was 3.62e+06. Same read-out and setting: the figure for `Cc1c(CC2CCCCC2)nc(SCC(=O)c2ccccc2)[nH]c1=O` is 2150; for `Cc1cn([C@H]2C[C@H](N=[N+]=[N-])[C@@H](CO)O2)c(=O)[nH]c1=O` [ZIDOVUDINE] it is 444000; for `CC(C)c1c(CC2CCCCC2)nc(SCC(=O)c2ccccc2O)[nH]c1=O` it is 117000. The same measure, in the same setting: the figure for `CC(C)c1c(CC2CCCCC2)nc(SCc2ccccc2)[nH]c1=O` is 2.54e+06. `CCc1c(Cc2ccccc2)nc(SCC(=O)c2ccc(OC)cc2)[nH]c1=O`: the selectivity ratio is above 10500. Still for that read-out and setting: the figure for `Cc1c(CC2CCCCC2)nc(SCC(C)C)[nH]c1=O` is 34.

On to `CCc1c(CC2CCCCC2)nc(SCC(=O)c2ccccc2)[nH]c1=O`, for which the selectivity ratio came out at 6.32e+06. For `CCc1c(CC2CCCCC2)nc(SCC(C)C)[nH]c1=O`, the selectivity ratio was 691. Still for that read-out and setting: the figure for `COc1ccc(C(=O)CSc2nc(Cc3ccccc3)c(C(C)C)c(=O)[nH]2)cc1` is above 3390.

`CC(C)CSc1nc(CC2CCCCC2)c(C(C)C)c(=O)[nH]1`: the selectivity ratio was 1710. In the case of `CCc1c(CC2CCCCC2)nc(SCC(=O)c2ccc(OC)cc2)[nH]c1=O`, the selectivity ratio is 516000. Regarding `Cc1c(CC2CCCCC2)nc(SCc2ccccc2)[nH]c1=O`, the selectivity ratio was determined as 48.

Another data set deals with Human immunodeficiency virus 1. Description: Antiviral activity against HIV1 3B infected in human PBMC assessed as protection against virus-induced cytopathogenicity after 3 days. Format: functional, organism-based. The conditions noted are these: Human immunodeficiency virus 1, 3B, 72 h. (In general: Cytopathic effects are the visible damage that an infection or toxin causes in cultured cells.)
With `CC(C)c1c(CC2CCCCC2)nc(SCC(=O)c2ccccc2)[nH]c1=O`, the EC50 (in general, the concentration at which the effect is half-maximal) turned out to be 31 nM.

For the next data set, the system named is Human immunodeficiency virus 1. Description: Antiviral activity against HIV1 3B infected in human A17 cells assessed as protection against virus-induced cytopathogenicity after 3 days. Format: functional, organism-based. The conditions noted are these: Human immunodeficiency virus 1, 3B, A17, 72 h.
For `CC(C)c1c(CC2CCCCC2)nc(SCC(=O)c2ccccc2)[nH]c1=O`, the EC50 came out at 46 nM.
